ChEMBL document CHEMBL1140264, “Sulfur-substituted alpha-alkyl phenethylamines as selective and reversible MAO-A inhibitors: biological activities, CoMFA analysis, and active site modeling” (J Med Chem, 2005)

How the values were obtained:
[1] = molecular target: T1, Amine oxidase [flavin-containing] A (Rattus norvegicus, UniProt P21396); assay: Inhibitory concentration against monoamine oxidase A in rat brain mitochondrial suspension; assay type: tissue-based
T1 sequence (P21396 whole entry): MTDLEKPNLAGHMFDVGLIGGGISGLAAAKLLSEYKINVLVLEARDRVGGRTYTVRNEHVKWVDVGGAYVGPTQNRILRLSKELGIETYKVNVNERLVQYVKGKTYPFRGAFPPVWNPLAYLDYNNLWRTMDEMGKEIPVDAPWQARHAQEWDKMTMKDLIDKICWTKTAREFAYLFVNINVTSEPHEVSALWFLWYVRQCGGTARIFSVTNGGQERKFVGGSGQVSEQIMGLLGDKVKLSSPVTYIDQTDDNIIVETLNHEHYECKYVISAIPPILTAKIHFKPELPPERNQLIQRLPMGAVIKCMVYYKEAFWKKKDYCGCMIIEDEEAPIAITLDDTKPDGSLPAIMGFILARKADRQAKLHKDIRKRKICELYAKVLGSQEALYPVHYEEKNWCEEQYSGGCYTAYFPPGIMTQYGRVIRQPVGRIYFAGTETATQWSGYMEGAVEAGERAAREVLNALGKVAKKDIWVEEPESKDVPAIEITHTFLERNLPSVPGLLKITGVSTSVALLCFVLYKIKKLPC
Procedure, shortened: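 Crude brain mitochondrial suspension from male Sprague-Dawley rats (180-220 g). MAO-A substrate 5-HT 100 µM; substrate and deaminated metabolite measured by HPLC with electrochemical detection. Inhibition relative to enzyme treated identically without inhibitor. IC50 from % inhibition vs -log[I] curves, 5-8 concentrations each in triplicate; mean ± SD of at least two independent experiments.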

[2] = molecular target: T1, Amine oxidase [flavin-containing] A; assay: Percent inhibition of rat brain monoamine oxidase A in mitochondrial suspension after 10 minutes pre-incubation before washing at 10e-7 M
Procedure, shortened: (§1)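 Crude rat brain mitochondrial suspension preincubated 10 min with inhibitor, then washed three times by centrifugation and resuspension. MAO-A activity measured before and after washing by HPLC-ED with 5-HT (100 µM) as selective substrate, against control preparations. Mean ± SD of triplicate determinations.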

[3] = molecular target: T1, Amine oxidase [flavin-containing] A; assay: Percent inhibition of rat brain monoamine oxidase A in mitochondrial suspension after 10 minutes pre-incubation and washing at 10e-7 M; procedure, shortened: as §1
[4] = molecular target: T1, Amine oxidase [flavin-containing] A; assay: Percent inhibition of rat brain monoamine oxidase A in mitochondrial suspension with 30 minutes pre-incubation at 10e-7 M; settings: 0.5 h
[5] = molecular target: T1, Amine oxidase [flavin-containing] A; assay: Percent inhibition of rat brain monoamine oxidase A in mitochondrial suspension without pre-incubation at 10e-7 M

SMILES | IC50 [1] | also measured
COc1cc(SC(C)C)c(OC)cc1CC(C)N (configuration not stated) | 27.3 µM | 
CCOc1ccc(CC(C)N)cc1 (configuration not stated) | 0.2 µM | 
CCCSc1cc(OC)c(CC(C)NC)cc1OC (configuration not stated) | 0.3 µM | 
COc1cc(SC)cc(OC)c1CC(C)N (configuration not stated) | 0.3 µM | 
CCC(Cc1cc(OC)c(SC)cc1OC)NC (configuration not stated) | 15.5 µM | 
COc1cc(Cl)c(CC(C)N)c(OC)c1 (configuration not stated) | 0.07 µM | Inhibition [2]: 58%; Inhibition [3]: 0%
CCSc1cc(OC)c(CC(C)NC)cc1OC (configuration not stated) | 1.4 µM | 
CCCSc1cc(OC)c(CC(N)CC)cc1OC (configuration not stated) | 7.6 µM | 
CCSc1cc(OC)c(CC(C)N)c(OC)c1 (configuration not stated) | 0.08 µM | Inhibition [2]: 40%; Inhibition [4]: 33%; Inhibition [5]: 23.7%; Inhibition [3]: 0%
CNC(C)Cc1cc(OC)c(SC)cc1OC (configuration not stated) | 1.8 µM | 
CC(C)CSc1ccc(CC(C)N)cc1 (configuration not stated) | 0.4 µM | 
CCCCSc1cc(OC)c(CC(C)N)cc1OC (configuration not stated) | 2.9 µM | 
CCC(N)Cc1cc(OC)c(SC)cc1OC (configuration not stated) | 30.9 µM | 
CCSc1cc(OC)c(CC(CC)NC)cc1OC (configuration not stated) | 4.5 µM | 
CCCCCSc1cc(OC)c(CC(C)N)cc1OC (configuration not stated) | 14.3 µM | 
CCCSc1cc(OC)c(CC(CC)NC)cc1OC (configuration not stated) | 1.4 µM | 
COc1cc(SCCc2ccccc2)c(OC)cc1CC(C)N (configuration not stated) | > 100 µM | 
CCSc1ccc(CC(C)N)cc1 (configuration not stated) | 0.1 µM | 
COc1ccc(CC(C)N)cc1OC (configuration not stated) | 20 µM | 

SMILES | IC50 [1] | also measured
COc1ccc(CC(C)N)c(OC)c1 (configuration not stated) | 0.6 µM | 
COc1cc(Br)c(CC(C)N)cc1OC (configuration not stated) | 9.3 µM | 
COc1cc(OC)c(CC(C)N)cc1Br (configuration not stated) | 13 µM | 
CCSc1cc(OC)c(CC(C)N)cc1OC (configuration not stated) | 3.8 µM | 
COc1cc(OC)c(CC(C)N)c(OC)c1 (configuration not stated) | 0.4 µM | 
CCCSc1cc(OC)c(CC(C)N)cc1OC (configuration not stated) | 2.4 µM | Inhibition [2]: 20%; Inhibition [4]: 20%; Inhibition [5]: 15.7%; Inhibition [3]: 0%
CC(N)Cc1ccc(Cl)cc1 (configuration not stated) | 4 µM | 
CCSc1cc(OC)c(CC(N)CC)cc1OC (configuration not stated) | 11.8 µM | 
COc1cc(SC)c(OC)cc1CC(C)N (configuration not stated) | 5.2 µM | 
COc1cc(CC(C)N)c(OC)cc1I (configuration not stated) | 44 µM | 
COc1cc(C(F)(F)F)c(OC)cc1CC(C)N (configuration not stated) | > 100 µM | 
COc1cc(CC(C)N)c(OC)cc1N (configuration not stated) | > 100 µM | 
COc1cc([N+](=O)[O-])c(OC)cc1CC(C)N (configuration not stated) | > 100 µM | 
COc1ccc(OC)c(CC(C)N)c1 (configuration not stated) | > 100 µM | 
CSc1ccc(CC(C)N)cc1 (configuration not stated) [4-METHYLTHIOAMPHETAMINE] | 0.2 µM | 
COc1cc(CC(C)N)c(OC)cc1Br (configuration not stated) [BROLAMFETAMINE] | 100 µM | 
COc1cc(CC(C)N)c(OC)cc1C (configuration not stated) [DOM] | 24 µM | 
COc1ccc(CC(C)N)cc1 (configuration not stated) [PARA-METHOXYAMPHETAMINE] | 0.3 µM | 
